# Reference: article PMC7056463 (British Journal of Pharmacology, 2020)
# Positions of bridges follow the written chain, without caps; N, C: chain ends. Residues, ends and D or L forms follow the SMILES beside them. No end group written: not given here.
# Key:
# murine GC‐A = target: T1, murine GC‐A (Mus musculus, UniProt P18293); assay: cGMP formation in GC‐A‐transfected HEK293 cells; assay type: cell-based; conditions: 1 μM peptide, 5 min; cGMP ELISA; n = 3 in triplicates
# T1 sequence (P18293 29-1057): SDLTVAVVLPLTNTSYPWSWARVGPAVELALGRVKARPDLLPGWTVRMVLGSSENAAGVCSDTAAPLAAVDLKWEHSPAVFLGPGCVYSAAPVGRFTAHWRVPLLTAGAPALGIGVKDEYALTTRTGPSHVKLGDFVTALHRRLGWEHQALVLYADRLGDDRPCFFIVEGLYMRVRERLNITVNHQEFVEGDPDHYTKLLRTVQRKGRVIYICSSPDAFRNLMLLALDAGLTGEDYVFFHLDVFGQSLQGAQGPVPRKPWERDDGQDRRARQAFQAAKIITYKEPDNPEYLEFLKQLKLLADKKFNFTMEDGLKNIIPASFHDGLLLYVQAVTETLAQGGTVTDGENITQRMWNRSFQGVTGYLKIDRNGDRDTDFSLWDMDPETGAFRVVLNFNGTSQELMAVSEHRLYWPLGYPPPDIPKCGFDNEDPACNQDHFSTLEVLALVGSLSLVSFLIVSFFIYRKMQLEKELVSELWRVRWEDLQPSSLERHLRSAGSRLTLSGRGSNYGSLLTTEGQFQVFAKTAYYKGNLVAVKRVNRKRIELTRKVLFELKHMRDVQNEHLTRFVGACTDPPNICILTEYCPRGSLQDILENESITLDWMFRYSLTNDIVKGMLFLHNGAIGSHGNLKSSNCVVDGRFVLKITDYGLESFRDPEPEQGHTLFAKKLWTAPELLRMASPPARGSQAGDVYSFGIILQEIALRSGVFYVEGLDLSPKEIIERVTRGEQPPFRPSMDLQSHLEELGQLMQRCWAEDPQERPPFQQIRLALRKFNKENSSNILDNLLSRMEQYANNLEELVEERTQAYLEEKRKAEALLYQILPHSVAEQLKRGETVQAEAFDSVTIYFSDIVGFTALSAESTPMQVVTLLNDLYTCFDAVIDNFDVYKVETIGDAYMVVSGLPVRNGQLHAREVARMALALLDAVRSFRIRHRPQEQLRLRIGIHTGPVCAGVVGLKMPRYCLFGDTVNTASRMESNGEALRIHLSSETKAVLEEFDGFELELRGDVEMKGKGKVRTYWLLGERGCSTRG
# In short: (§1)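 HEK293 cells in DMEM/10% FBS were transfected with murine GC‐A or GC‐B plasmid (PolyFect, DMEM/0.5% FBS); empty‐plasmid cells served as controls. After 24 h, cells were exposed to 1 μM peptide or Tris vehicle for 5 min, washed in cold HBSS and lysed. cGMP was measured by ELISA (405 nm, 570 nm correction) in pmol/mL; n = 3 in triplicates.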
# [1] = Degradation of hBNP by human lung homogenate; assay type: in vitro ADME; conditions: 10 μM peptide; human lung homogenate 90 μg protein 150 μL buffer; Tris 50 mM pH 7.5 with 0.1% BSA; 37°C; 10 min; LCMS
# murine GC‐B = target: T2, murine GC‐B (Mus musculus, UniProt Q6VVW5); assay: cGMP formation in GC‐B‐transfected HEK293 cells; assay type: cell-based; conditions: 1 μM peptide, 5 min; cGMP ELISA; n = 3 in triplicates
# T2 sequence (Q6VVW5 17-1047): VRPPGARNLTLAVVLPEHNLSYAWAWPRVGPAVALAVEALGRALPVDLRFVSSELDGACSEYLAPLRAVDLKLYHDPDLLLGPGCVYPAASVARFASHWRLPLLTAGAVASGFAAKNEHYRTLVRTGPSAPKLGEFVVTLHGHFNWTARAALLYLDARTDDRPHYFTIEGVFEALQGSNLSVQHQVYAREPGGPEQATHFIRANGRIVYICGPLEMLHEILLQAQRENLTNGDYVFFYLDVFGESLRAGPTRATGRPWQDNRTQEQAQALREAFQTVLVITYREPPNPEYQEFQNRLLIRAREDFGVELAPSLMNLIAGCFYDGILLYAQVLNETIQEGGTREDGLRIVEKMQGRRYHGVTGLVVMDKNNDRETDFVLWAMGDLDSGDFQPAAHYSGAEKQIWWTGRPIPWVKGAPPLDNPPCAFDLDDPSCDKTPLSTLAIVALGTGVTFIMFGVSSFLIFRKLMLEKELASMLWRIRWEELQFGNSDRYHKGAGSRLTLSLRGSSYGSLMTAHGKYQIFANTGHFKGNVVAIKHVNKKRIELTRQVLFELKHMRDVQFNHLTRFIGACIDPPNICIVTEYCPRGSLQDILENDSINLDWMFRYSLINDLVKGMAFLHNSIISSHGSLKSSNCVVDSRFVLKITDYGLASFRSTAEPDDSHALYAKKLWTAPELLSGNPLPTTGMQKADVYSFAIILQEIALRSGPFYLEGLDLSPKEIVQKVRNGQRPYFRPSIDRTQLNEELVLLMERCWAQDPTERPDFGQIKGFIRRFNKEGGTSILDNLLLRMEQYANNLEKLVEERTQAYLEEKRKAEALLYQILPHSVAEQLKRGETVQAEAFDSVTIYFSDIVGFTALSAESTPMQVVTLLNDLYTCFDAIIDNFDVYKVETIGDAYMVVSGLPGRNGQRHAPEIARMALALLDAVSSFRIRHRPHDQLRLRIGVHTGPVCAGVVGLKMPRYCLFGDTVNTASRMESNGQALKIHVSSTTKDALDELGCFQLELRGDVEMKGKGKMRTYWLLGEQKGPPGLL
# In short: as §1
# [2] = system: GC‐A and GC‐B double‐transfected HEK cells; assay: Dose–response of cGMP in GC‐A and GC‐B double‐transfected HEK cells; assay type: cell-based, mouse; conditions: compared to BNP1‐32
# In short: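 HEK293 cells were transfected with both murine GC‐A and GC‐B plasmids and used 24 h later. Cells were stimulated for 5 min with peptide at graded concentrations in Tris vehicle, washed in cold HBSS and lysed. cGMP was quantified by ELISA (405/570 nm). EC50 came from a sigmoidal dose–response fit, and curves were compared by two‐way ANOVA.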
# C57B/L6J mice = assay: Plasma cGMP after bolus injection in normotensive mice; assay type: in vivo, mouse; conditions: plasma taken after 4 min haemodynamic measurement, cGMP ELISA
# In short: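 Male 16‐week C57B/L6J mice (randomised, blinded) were anaesthetised with isoflurane, ventilated and kept at about 37°C, with a carotid pressure catheter and jugular cannula. After a 10‐min baseline, an i.v. bolus of 1.67 nmol peptide g‐1 or saline was given and haemodynamics followed for 4 min. EDTA blood was then taken by LV puncture. Plasma cGMP was ELISA‐measured after 95% ethanol extraction; n = 7 per peptide, 5 saline.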
# [3] = system: spontaneously hypertensive rats; assay type: in vivo, rat
# [4] = system: spontaneously hypertensive rats; assay: Cardiac ANP and BNP mRNA by real time PCR in spontaneously hypertensive rats; assay type: in vivo, rat; conditions: SHR; 3 days administration; RT‐PCR, relative to saline treated rats; n = 6
# In short: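 After 3 days of subcutaneous osmotic minipump infusion (300 ng kg‐1 min‐1; saline controls) in male 12‐week SHR, cardiac RNA was isolated. 1 μg RNA was reverse‐transcribed and SYBR Green qPCR run with rat ANP and BNP primers. Melting curves checked product purity. Values are relative to saline‐treated rats; n = 6 per group.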
compound,measurement,setting,value
"BNP1‐32: murine B‐type natriuretic peptide 1‐32, synthesised by Biosyntan (SQGSTLRVQQRPQNSKVTHISSCFGHKIDRIG; Brain natriuretic peptide 45; UniProt P40753 77-108, looked up, fragment)",cGMP formation in GC‐A‐transfected HEK293 cells,murine GC‐A,stimulated their native receptor GC‐A
human BNP1‐32: mature human BNP1‐32,Degradation of hBNP1‐32 in human lung homogenate,[1],decreased peak area
CC[C@H](C)[C@@H]1NC(=O)[C@H](CCCNC(=N)N)NC(=O)[C@H](CC(=O)O)NC(=O)[C@H]([C@@H](C)CC)NC(=O)[C@H](CCCCN)NC(=O)[C@H](Cc2c[nH]cn2)NC(=O)CNC(=O)[C@H](Cc2ccccc2)NC(=O)[C@@H](NC(=O)[C@H](CO)NC(=O)[C@H](CO)NC(=O)[C@@H](NC(=O)[C@H](Cc2c[nH]cn2)NC(=O)[C@@H](NC(=O)[C@@H](NC(=O)[C@H](CCCCN)NC(=O)[C@H](CO)NC(=O)[C@@H](N)CC(N)=O)C(C)C)[C@@H](C)O)[C@@H](C)CC)CSSC[C@@H](C(=O)N[C@@H](CC(N)=O)C(=O)N[C@@H](C)C(=O)N[C@@H](CC(C)C)C(=O)N[C@@H](CCCCN)C(=O)O)NC(=O)CNC(=O)[C@H](CC(C)C)NC(=O)[C@H](CCCNC(=N)N)NC(=O)[C@H](CO)NC(=O)[C@H](C(C)C)NC(=O)[C@H](CO)NC(=O)CNC1=O [BNP1‐30] (H-NSKVTHISSCFGHKIDRIGSVSRLGCNALK-OH; disulfide 10-26; N-terminus assumed),cGMP formation in GC‐A‐transfected HEK293 cells,murine GC‐A,significantly higher
same,Stimulation of GC‐B in transfected HEK293 cells,murine GC‐B,much more pronounced effect
same,cGMP effect on GC‐B transfected cells in comparison to BNP1‐32,murine GC‐B,3 fold
same,Efficiency in dose‐response curves of double‐transfected HEK293 cells,[2],more efficient
same,Increase in plasma cGMP levels compared to BNP1‐32 treated animals,C57B/L6J mice,more pronounced increase
same,Lowering of SBP,"[3]; SHR, osmotic minipump 300 ng kg^‐1 min^‐1 for 3 days, versus saline group",16%
same,Reduction of systolic BP (abstract),"[3]; model of severe hypertension, 3‐day infusion",30 mmHg
same,Cardiac ANP mRNA,[4],more pronounced
same,Cardiac BNP mRNA levels,[4],significantly reduced
"murine ANP: murine atrial natriuretic peptide (SLRRSSCFGGRIDRIGAQSGLGCNSFRY; disulfide 7-23 (inferred); ends not checked; UniProt P05125 123-150, looked up)",cGMP formation in GC‐A‐transfected HEK293 cells,murine GC‐A,stimulated their native receptor GC‐A
